# Key:
# Assay type in all cases: functional
# Staphylococcus aureus [1] = assay: Antimicrobial activity against macrolide, licosamide streptogramin-resistant Staphylococcus aureus 90265/97 by broth microdilution method
# How it was run: (§1)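 MIC determined by the standard broth microdilution method; values reported in mg/L. Reference macrolide antibiotics were tested alongside as comparators.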
# Streptococcus pyogenes [2] = assay: Antimicrobial activity against macrolide-resistant Streptococcus pyogenes Finland 2 by broth microdilution method; how it was run: as §1
# Streptococcus pyogenes [3] = assay: Antimicrobial activity against Streptococcus pyogenes 166 GR-Micro by broth microdilution method
# How it was run: (§2)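 Standard broth microdilution assay. Read-out is the minimum inhibitory concentration, reported in mg/L.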
# Streptococcus pyogenes [4] = assay: Antimicrobial activity against Streptococcus pyogenes 3565 by broth microdilution method; how it was run: as §2
# Streptococcus pneumoniae [5] = assay: Antimicrobial activity against Streptococcus pneumoniae 134 GR-M by broth microdilution method; how it was run: as §2
# Staphylococcus aureus [6] = assay: Antimicrobial activity against efflux-mediated macrolide-resistant Staphylococcus aureus PK1 by broth microdilution method; how it was run: as §1
# Staphylococcus aureus [7] = assay: Antimicrobial activity against Staphylococcus aureus ATCC 13709 by broth microdilution method; how it was run: as §1
# Streptococcus pneumoniae [8] = assay: Antimicrobial activity against Streptococcus pneumoniae SP030 by broth microdilution method; how it was run: as §2
# Streptococcus pneumoniae [9] = assay: Antimicrobial activity against Streptococcus pneumoniae 58 spain by broth microdilution method; how it was run: as §2
# Haemophilus influenzae = assay: Antimicrobial activity against Haemophilus influenzae ATCC 49247 by broth microdilution method; how it was run: as §2
# Streptococcus pyogenes [10] = assay: Antimicrobial activity against Streptococcus pyogenes Finland 2 by broth microdilution method; how it was run: as §1
SMILES,MIC (Staphylococcus aureus [1]),MIC (Streptococcus pyogenes [2]),MIC (Streptococcus pyogenes [3]),MIC (Streptococcus pyogenes [4]),MIC (Streptococcus pneumoniae [5]),MIC (Staphylococcus aureus [6]),MIC (Staphylococcus aureus [7]),MIC (Streptococcus pneumoniae [8]),MIC (Streptococcus pneumoniae [9]),MIC (Haemophilus influenzae),MIC (Streptococcus pyogenes [10])
CCOC(=O)CCCCCOCC#Cc1ccc2c(c1)c(=O)c(C(=O)OCC)cn2CC,> 64 µg/mL,> 64 µg/mL,> 64 µg/mL,8 µg/mL,64 µg/mL,> 64 µg/mL,> 64 µg/mL,16 µg/mL,64 µg/mL,> 64 µg/mL,> 64 µg/mL
CCn1cc(C(=O)O)c(=O)c2cc(C#CCOCCCCCC(=O)O)ccc21,> 64 µg/mL,,> 64 µg/mL,> 64 µg/mL,> 64 µg/mL,> 64 µg/mL,> 64 µg/mL,> 64 µg/mL,> 64 µg/mL,> 64 µg/mL,> 64 µg/mL
CCOC(=O)CCCCOCC#Cc1ccc2c(c1)c(=O)c(C(=O)OCC)cn2CC,> 64 µg/mL,,> 64 µg/mL,> 64 µg/mL,> 64 µg/mL,> 64 µg/mL,> 64 µg/mL,> 64 µg/mL,> 64 µg/mL,> 64 µg/mL,> 64 µg/mL
CCn1cc(C(=O)O)c(=O)c2cc(C#CCOCCCCC(=O)O)ccc21,> 64 µg/mL,16 µg/mL,> 64 µg/mL,1 µg/mL,> 64 µg/mL,> 64 µg/mL,> 64 µg/mL,1 µg/mL,2 µg/mL,> 64 µg/mL,16 µg/mL
CC[C@H]1OC(=O)[C@H](C)[C@@H](O[C@H]2C[C@@](C)(OC)[C@@H](OC(=O)CCCCCOCCCc3ccc4c(c3)c(=O)c(C(=O)O)cn4CC)[C@H](C)O2)[C@H](C)[C@@H](O[C@@H]2O[C@H](C)C[C@H](N(C)C)[C@H]2O)[C@](C)(O)C[C@@H](C)CN(C)[C@H](C)[C@@H](O)[C@]1(C)O,0.25 µg/mL,,< 0.125 µg/mL,< 0.125 µg/mL,< 0.125 µg/mL,0.25 µg/mL,0.25 µg/mL,< 0.125 µg/mL,< 0.125 µg/mL,0.5 µg/mL,< 0.125 µg/mL
CC[C@H]1OC(=O)[C@H](C)[C@@H](O[C@H]2C[C@@](C)(OC)[C@@H](OC(=O)CCCCCOCCCc3ccc4c(c3)c(=O)c(C(=O)O)cn4CC)[C@H](C)O2)[C@H](C)[C@@H](O[C@@H]2O[C@H](C)C[C@H](N(C)C)[C@H]2O)[C@](C)(O)C[C@@H](C)CN(C)[C@H](C)[C@@H](OC)[C@]1(C)O,2 µg/mL,,0.5 µg/mL,< 0.125 µg/mL,0.5 µg/mL,1 µg/mL,1 µg/mL,< 0.125 µg/mL,< 0.125 µg/mL,1 µg/mL,< 0.125 µg/mL
CC[C@H]1OC(=O)[C@H](C)[C@@H](O[C@H]2C[C@@](C)(OC)[C@@H](OC(=O)CCCCOCC#Cc3ccc4c(c3)c(=O)c(C(=O)O)cn4CC)[C@H](C)O2)[C@H](C)[C@@H](O[C@@H]2O[C@H](C)C[C@H](N(C)C)[C@H]2O)[C@](C)(O)C[C@@H](C)CN(C)[C@H](C)[C@@H](O)[C@]1(C)O,4 µg/mL,,1 µg/mL,< 0.125 µg/mL,0.5 µg/mL,0.5 µg/mL,0.5 µg/mL,< 0.125 µg/mL,< 0.125 µg/mL,1 µg/mL,< 0.125 µg/mL
CC[C@H]1OC(=O)[C@H](C)[C@@H](O[C@H]2C[C@@](C)(OC)[C@@H](OC(=O)CCCCOCCCc3ccc4c(c3)c(=O)c(C(=O)O)cn4CC)[C@H](C)O2)[C@H](C)[C@@H](O[C@@H]2O[C@H](C)C[C@H](N(C)C)[C@H]2O)[C@](C)(O)C[C@@H](C)CN(C)[C@H](C)[C@@H](O)[C@]1(C)O,4 µg/mL,,0.25 µg/mL,< 0.125 µg/mL,0.25 µg/mL,0.5 µg/mL,0.5 µg/mL,< 0.125 µg/mL,< 0.125 µg/mL,2 µg/mL,< 0.125 µg/mL
CC[C@H]1OC(=O)[C@H](C)[C@@H](O[C@H]2C[C@@](C)(OC)[C@@H](OC(=O)CCCCCOCC#Cc3ccc4c(c3)c(=O)c(C(=O)O)cn4CC)[C@H](C)O2)[C@H](C)[C@@H](O[C@@H]2O[C@H](C)C[C@H](N(C)C)[C@H]2O)[C@](C)(OC)C[C@@H](C)C(=O)[C@H](C)[C@@H](O)[C@]1(C)O,8 µg/mL,,2 µg/mL,< 0.125 µg/mL,4 µg/mL,2 µg/mL,2 µg/mL,< 0.125 µg/mL,< 0.125 µg/mL,16 µg/mL,< 0.125 µg/mL
CC[C@H]1OC(=O)[C@H](C)[C@@H](O[C@H]2C[C@@](C)(OC)[C@@H](OC(=O)CCCCCOCCCc3ccc4c(c3)c(=O)c(C(=O)O)cn4CC)[C@H](C)O2)[C@H](C)[C@@H](O[C@@H]2O[C@H](C)C[C@H](N(C)C)[C@H]2O)[C@](C)(OC)C[C@@H](C)C(=O)[C@H](C)[C@@H](O)[C@]1(C)O,4 µg/mL,,< 0.125 µg/mL,< 0.125 µg/mL,1 µg/mL,2 µg/mL,2 µg/mL,< 0.125 µg/mL,< 0.125 µg/mL,8 µg/mL,< 0.125 µg/mL
CC[C@H]1OC(=O)[C@H](C)[C@@H](O[C@H]2C[C@@](C)(OC)[C@@H](O)[C@H](C)O2)[C@H](C)[C@@H](O[C@@H]2O[C@H](C)C[C@H](N(C)C)[C@H]2O)[C@](C)(O)C[C@@H](C)CN(C)[C@H](C)[C@@H](O)[C@]1(C)O [AZITHROMYCIN],> 64 µg/mL,16 µg/mL,> 64 µg/mL,< 0.125 µg/mL,> 64 µg/mL,> 64 µg/mL,0.5 µg/mL,< 0.125 µg/mL,> 64 µg/mL,1 µg/mL,16 µg/mL
CC[C@H]1OC(=O)[C@H](C)[C@@H](O[C@H]2C[C@@](C)(OC)[C@@H](O)[C@H](C)O2)[C@H](C)[C@@H](O[C@@H]2O[C@H](C)C[C@H](N(C)C)[C@H]2O)[C@](C)(OC)C[C@@H](C)C(=O)[C@H](C)[C@@H](O)[C@]1(C)O [CLARITHROMYCIN],> 64 µg/mL,4 µg/mL,> 64 µg/mL,≤ 0.125 µg/mL,> 64 µg/mL,32 µg/mL,≤ 0.125 µg/mL,≤ 0.125 µg/mL,> 64 µg/mL,8 µg/mL,4 µg/mL
CC[C@H]1OC(=O)[C@H](C)C(=O)[C@H](C)[C@@H](O[C@@H]2O[C@H](C)C[C@H](N(C)C)[C@H]2O)[C@](C)(OC)C[C@@H](C)C(=O)[C@H](C)[C@H]2N(CCCCn3cnc(-c4cccnc4)c3)C(=O)O[C@]12C [TELITHROMYCIN],< 0.125 µg/mL,0.5 µg/mL,16 µg/mL,< 0.125 µg/mL,0.25 µg/mL,0.125 µg/mL,0.25 µg/mL,< 0.125 µg/mL,0.25 µg/mL,1 µg/mL,0.5 µg/mL

# Reference: ChEMBL document CHEMBL1221271, “6-Alkylquinolone-3-carboxylic acid tethered to macrolides synthesis and antimicrobial profile” (2010)
